Laboratory results published in article PMC3150598 (Journal of medicinal chemistry, 2011).
Values belong to the molecule of their own block, whether it stands above or below them.

Legend:
[1] = system: HDACs 1–9; assay: HDAC assay: biochemical profiling against purified HDAC isoforms
[2] = Blood half-life of 1a after i.v. or p.o. administration; type: in vivo, C57BL/6 mice; details: for dosed compound still present in whole blood: i.v., after initial burst phase
[3] = Biodistribution of 1a after i.v. injection; type: in vivo, C57BL/6 mice; details: 1 hour and 3 hours after i.v. injection
Procedure, shortened: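 Six C57BL/6 mice received 241 ± 18 μCi of the 18F-labelled test compound by tail-vein i.v. injection. Groups were killed at 1 h (n=3) and 3 h (n=3) post-injection. Tissues were excised and weighed, and radioactivity was gamma-counted and expressed as %ID/g.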

[4] = system: A2780 human ovarian cancer cells; assay: PET-CT of A2780 tumor xenograft before and after competition with cold SAHA; type: in vivo, Nu/Nu mice; details: after systemic administration
[5] = system: HDAC; details: cited from earlier work
[6] = system: HDAC; details: cited from earlier work; remark: listed apart in the source

dosed compound still present in whole blood ([2]; formulation A (60% PEG400, 40% water)): < 1% | dosed compound still present in whole blood ([2]; formulation B (10%DMSO, 90% water)): ~3% | terminal half-life relative to initial t1/2 ([2]; single bolus i.v.): approximately 10 times longer | concentration in cardiac tissue [3]: comparatively low concentrations | tissues with highest concentration [3]: kidney, liver and blood | tissues with lowest concentration [3]: thymus and brain
SMILES: O=C(CCCCCCC(=O)Nc1ccc([18F])cc1)NO [1a, 18F-suberoylanilide hydroxamic acid]
HDAC potency [1]: low nanomolar potency | accumulation in tumors [4]: accumulate in tumors in a time-dependent manner

SMILES: O=C(CCCCCCC(=O)Nc1ccc([19F])cc1)NO [1b, N-Hydroxy-N'-(4-fluorophenyl)octanediamide]
potency and selectivity of inhibition of primary HDAC targets compared with SAHA ([1]; HDACs 1–3 and 6): virtually indistinguishable from SAHA | HDAC isoforms inhibited ([1]; profiled against purified HDACs 1–9): inhibited only HDACs 1–3 and 6

SMILES: Nc1ccccc1NC(=O)c1ccc(CNC(=O)OCc2cccnc2)cc1 [5b]
HDAC isoform selectivity [5]: selective for HDAC1–3 | potency relative to SAHA (fold less potent) [5]: 20–70 fold

SMILES: O=C(C[18F])NCCCCCC(=O)Nc1ccccc1 [compound 4, 6-([18F]-fluoroacetamide)-1-hexanoicanilide]
metabolism in vivo [6]: rapidly metabolized in vivo
